In ChEMBL document CHEMBL1671683, “Activity of linezolid in an in vitro pharmacokinetic-pharmacodynamic model using different dosages and Staphylococcus aureus and Enterococcus faecalis strains with and without a hypermutator phenotype” (Antimicrob Agents Chemother, 2010):

What was measured:
[1] = Cmax in two-compartment pharmacokinetic/pharmacodynamic model at 600 mg, bid administered as 0.5 hr infusion over 24 hrs; type: ADME, organism-based; design: dose 600 mg; settings: iv
[2] = Mean residence time in two-compartment pharmacokinetic/pharmacodynamic model at 800 mg, bid administered as 0.5 hr infusion over 24 hrs; type: ADME, organism-based; settings: in vivo, iv
Enterococcus faecalis [3] = test: Bactericidal activity against 48 hrs peripheral compartment culture samples of Enterococcus faecalis ATCC 29212 in two-compartment pharmacokinetic/pharmacodynamic model assessed as effect on bacterial count at 200 mg, bid administered as 0.5 hr infusion; type: functional
How it was run: (§1)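 An 18-h culture concentrated 50-fold was injected into the peripheral compartment 3 h pre-sampling (~10^8 CFU/ml E. faecalis, 10^9 S. aureus). Counts came from dilution plating (detection limit 2–3 log10 CFU/ml), expressed as Δlog CFU/ml from treatment start. Run in duplicate.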

Enterococcus faecalis [4] = test: Bactericidal activity against 0.5 hrs peripheral compartment culture samples of Enterococcus faecalis Ef1497 MutM3 in two-compartment pharmacokinetic/pharmacodynamic model assessed as effect on bacterial count at 600 mg, bid administered as 0.5 hr infusion; type: functional
How it was run: (§2)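 Two-compartment hollow-fibre model in cation-adjusted, protein-free MH broth, 37°C. Linezolid given as simulated 0.5-h infusion twice daily. Inoculum grown 18 h, concentrated 50-fold and placed in the peripheral compartment 3 h before t0. Peripheral samples at set times counted by dilution plating. First 10-fold dilution not plated, limiting detection to 2–3 log10 CFU/ml. Δlog CFU/ml taken from t0 count. Duplicates.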

[5] = Apparent volume of distribution in two-compartment pharmacokinetic/pharmacodynamic model at 800 mg, bid administered as 0.5 hrs infusion; type: ADME, organism-based; settings: iv
Staphylococcus aureus [6] = test: Bactericidal activity against 0.5 hrs peripheral compartment culture samples of Staphylococcus aureus RN4220 MutS2 in two-compartment pharmacokinetic/pharmacodynamic model assessed as effect on bacterial count at 600 mg, bid administered as 0.5 hr infusion; type: functional; how it was run: as §2
Enterococcus faecalis [7] = test: AUBC (0 to 24 hrs) in Enterococcus faecalis Ef1497 MutM3 in two-compartment pharmacokinetic/pharmacodynamic model at 200 mg, bid administered as 0.5 hr infusion for 2 days; type: functional
How it was run: (§3)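 Hollow-fibre two-compartment model in cation-adjusted, protein-free MH broth at 37°C. Human total-plasma linezolid profile simulated as 0.5-h infusion every 12 h for 48 h. Concentrated 18-h culture injected into the peripheral compartment 3 h before first sample, giving about 10^8 (E. faecalis) or 10^9 (S. aureus) CFU/ml. Viable counts by dilution plating over 0–24 h. Area indices calculated versus growth control curve. Duplicate runs.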

Enterococcus faecalis [8] = test: ABBC (0 to 24 hrs) in Enterococcus faecalis Ef1497 MutM3 in two-compartment pharmacokinetic/pharmacodynamic model at 600 mg, bid administered as 0.5 hr infusion for 2 days; type: functional; how it was run: as §3
Enterococcus faecalis [9] = test: Bactericidal activity against 13 hrs peripheral compartment culture samples of Enterococcus faecalis ATCC 29212 in two-compartment pharmacokinetic/pharmacodynamic model assessed as effect on bacterial count at 200 mg, bid administered as 0.5 hr infusion; type: functional; how it was run: as §1
[10] = AUC in two-compartment pharmacokinetic/pharmacodynamic model at 600 mg, bid administered as 0.5 hr infusion over 24 hrs; type: ADME; design: dose 600 mg, time < 24 hr; settings: in vivo, iv
[11] = AUC in two-compartment pharmacokinetic/pharmacodynamic model at 200 mg, bid administered as 0.5 hrs infusion; type: ADME; settings: iv
Enterococcus faecalis [12] = test: Bactericidal activity against 12.5 hrs peripheral compartment culture samples of Enterococcus faecalis ATCC 29212 in two-compartment pharmacokinetic/pharmacodynamic model assessed as effect on bacterial count at 600 mg, bid administered as 0.5 hr infusion; type: functional; how it was run: as §1
Staphylococcus aureus [13] = test: Bactericidal activity against 12.5 hrs peripheral compartment culture samples of Staphylococcus aureus RN4220 MutS2 in two-compartment pharmacokinetic/pharmacodynamic model assessed as effect on bacterial count at 600 mg, bid administered as 0.5 hr infusion; type: functional; how it was run: as §1
Staphylococcus aureus [14] = test: Bactericidal activity against 2 hrs peripheral compartment culture samples of Staphylococcus aureus RN4220 in two-compartment pharmacokinetic/pharmacodynamic model assessed as effect on bacterial count at 600 mg, bid administered as 0.5 hr infusion; type: functional; how it was run: as §1
Enterococcus faecalis [15] = test: Bactericidal activity against 24 hrs peripheral compartment culture samples of Enterococcus faecalis Ef1497 in two-compartment pharmacokinetic/pharmacodynamic model assessed as effect on bacterial count at 600 mg, bid administered as 0.5 hr infusion; type: functional; how it was run: as §1
[16] = Apparent volume of distribution in two-compartment pharmacokinetic/pharmacodynamic model at 600 mg, bid administered as 0.5 hrs infusion; settings: iv
Staphylococcus aureus [17] = test: Bactericidal activity against 12 hrs peripheral compartment culture samples of Staphylococcus aureus RN4220 MutS2 in two-compartment pharmacokinetic/pharmacodynamic model assessed as effect on bacterial count at 600 mg, bid administered as 0.5 hr infusion; type: functional; how it was run: as §1
Enterococcus faecalis [18] = test: Bactericidal activity against 48 hrs peripheral compartment culture samples of Enterococcus faecalis Ef1497 in two-compartment pharmacokinetic/pharmacodynamic model assessed as effect on bacterial count at 600 mg, bid administered as 0.5 hr infusion; type: functional; how it was run: as §1
Enterococcus faecalis [19] = test: Bactericidal activity against 2 hrs peripheral compartment culture samples of Enterococcus faecalis Ef1497 in two-compartment pharmacokinetic/pharmacodynamic model assessed as effect on bacterial count at 600 mg, bid administered as 0.5 hr infusion; type: functional; how it was run: as §1
Enterococcus faecalis [20] = test: Bactericidal activity against 13 hrs peripheral compartment culture samples of Enterococcus faecalis Ef1497 MutM3 in two-compartment pharmacokinetic/pharmacodynamic model assessed as effect on bacterial count at 200 mg, bid administered as 0.5 hr infusion; type: functional; how it was run: as §1
[21] = Residual concentration at the end of the administration interval in two-compartment pharmacokinetic/pharmacodynamic model at 200 mg, bid administered as 0.5 hrs infusion; type: ADME; settings: iv, read-out: Drug uptake
[22] = Mean residence time in two-compartment pharmacokinetic/pharmacodynamic model at 600 mg, bid administered as 0.5 hr infusion over 24 hrs; type: ADME, organism-based; settings: in vivo, iv
Enterococcus faecalis [23] = test: Bactericidal activity against 0.5 hrs peripheral compartment culture samples of Enterococcus faecalis ATCC 29212 in two-compartment pharmacokinetic/pharmacodynamic model assessed as effect on bacterial count at 200 mg, bid administered as 0.5 hr infusion; type: functional; how it was run: as §2
[24] = Cmax in two-compartment pharmacokinetic/pharmacodynamic model at 200 mg, bid administered as 0.5 hr infusion over 24 hrs; type: ADME, organism-based; design: dose 200 mg; settings: iv
Enterococcus faecalis [25] = test: Bactericidal activity against 0.5 hrs peripheral compartment culture samples of Enterococcus faecalis Ef1497 in two-compartment pharmacokinetic/pharmacodynamic model assessed as effect on bacterial count at 600 mg, bid administered as 0.5 hr infusion; type: functional; how it was run: as §2
[26] = Residual concentration at the end of the administration interval in two-compartment pharmacokinetic/pharmacodynamic model at 600 mg, bid administered as 0.5 hrs infusion; type: ADME; settings: iv, read-out: Drug uptake
Enterococcus faecalis [27] = test: Bactericidal activity against 1 hr peripheral compartment culture samples of Enterococcus faecalis Ef1497 in two-compartment pharmacokinetic/pharmacodynamic model assessed as effect on bacterial count at 800 mg, bid administered as 0.5 hr infusion; type: functional; how it was run: as §2
Enterococcus faecalis [28] = test: Bactericidal activity against 48 hrs peripheral compartment culture samples of Enterococcus faecalis Ef1497 in two-compartment pharmacokinetic/pharmacodynamic model assessed as effect on bacterial count at 800 mg, bid administered as 0.5 hr infusion; type: functional; how it was run: as §1

## CC(=O)NC[C@H]1CN(c2ccc(N3CCOCC3)c(F)c2)C(=O)O1 [LINEZOLID]
[1]
  Cmax: 14600 ng/mL
[2]
  MRT: 6.81 h
Enterococcus faecalis [3]
  log10CFU/ml: 1.23
Enterococcus faecalis [4]
  log10CFU/ml: -0.01
[5]
  Vd: 124 L
Staphylococcus aureus [6]
  log10CFU/ml: -0.21
Enterococcus faecalis [7]
  AUBC: 212.2 log10CFU/ml.hr
Enterococcus faecalis [8]
  ABBC: -2.66 log10CFU/ml.hr
Enterococcus faecalis [9]
  log10CFU/ml: 0.28
[10]
  AUC at 24 h: 35400 ng·h/mL
[11]
  AUC at 0.5 h: 10100 ng·h/mL
Enterococcus faecalis [12]
  log10CFU/ml: 0.1
Staphylococcus aureus [13]
  log10CFU/ml: -0.06
Staphylococcus aureus [14]
  log10CFU/ml: -0.26
Enterococcus faecalis [15]
  log10CFU/ml: 0.35
[16]
  Vd: 115 L
Staphylococcus aureus [17]
  log10CFU/ml: 0.21
Enterococcus faecalis [18]
  log10CFU/ml: 0.39
Enterococcus faecalis [19]
  log10CFU/ml: 0.08
Enterococcus faecalis [20]
  log10CFU/ml: 0.23
[21]
  concentration at 0.5 h: 390 ng/mL
[22]
  MRT: 8.1 h
Enterococcus faecalis [23]
  log10CFU/ml: -0.08
[24]
  Cmax: 4790 ng/mL
Enterococcus faecalis [25]
  log10CFU/ml: -0.01
[26]
  concentration at 0.5 h: 1170 ng/mL
Enterococcus faecalis [27]
  log10CFU/ml: -0.02
Enterococcus faecalis [28]
  log10CFU/ml: -1.16
